# Screening results from PubChem BioAssay.
# MT1-MMP act inh: blocks activation of human MT1-MMP | P50281 | GFP/RFP ratio change, % at 20 µM | hit rate 0.061% among 360,000 | HT1080 RFP-PRO-GFP cells, GFP/RFP ratio fluorescence, overnight; percent of plate control window, DMSO zero;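 active = GFP/RFP ratio change of at least 30% with cell ATP level not reduced by more than half and red fluorescence within 50% of control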
#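 Assay system: RFP-PRO-GFP reporter HT1080 cells; read-out basis: GFP/RFP fluorescence ratio; benchmarks: DMSO wells and RFP-L50D-GFP cells; doses: 20 µM single dose, 1% DMSO; schedule: overnight cell settling, then overnight compound exposure, 37 °C, 5% CO2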
# ADAM10 inh: inhibitors of human ADAM10 | recombinant ADAM10, EDANS/DABCYL FRET peptide cleavage, 3 h | inhibition, % at 7 µM | hit rate 0.62% among 370,000 | AID 720582;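 active = inhibition above a per-campaign cutoff equal to the mean of compounds falling between control-based bounds plus 3 SD, cut at about 20% in these data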;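 also: 0% = DMSO wells while the 100% control is not disclosed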
# Tn7 DDE FP: DD(E)-Tn7 binding inhibition, primary FP screen; P02675; FP displacement of FITC-Tn7 peptide from fibrin DD(E); 0% = median of compound wells per plate; inhibition, % at 8.3 µM; hit rate 0.13% among 370,000; AID 720508;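 active = inhibition above the mean of compounds falling within the control limits plus 3 SD of them, cut at about 14% in these data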;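 also: 0% = plate median of compound wells and 100% = 10 µM Aha-Tn7 peptide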
#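 Assay system: human fibrin DD(E). Input: DD(E) 2 µM final. Medium: Tris buffer with calcium and detergent, pH 7.8. Compound dosing: single point at 8.3 µM. Timing: 10 min plus 3 h, room temperature. Technique: fluorescence polarization of the labelled Tn7 tracer. Read-out: percent inhibition. Replicates: singlicate testing.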
# Tn6 DDE FP: DD(E)-Tn6 binding inhibition, primary FP screen; P02675; Fibrin DD(E) TRITC-Tn6 fluorescence polarization displacement; AID 720509; inhibition, % at 8.3 µM; hit rate 0.21% among 370,000;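 active = inhibition above a per-campaign cutoff: mean of compounds within control limits plus 3 SD, cut at about 15% in these data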;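 also: 0% = median of all compound wells on the plate and 100% = blocking peptide control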
# ADAM17 inh: inhibitors of human ADAM17 | P78536 | recombinant ADAM17, EDANS/DABCYL FRET peptide cleavage | inhibition, % at 6.95 µM | hit rate 0.83% among 370,000;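 active = inhibition above the mean of compounds lying between control limits plus 3 SD, set per campaign, cut at about 8.5% in these data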;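 also: 0% = DMSO-only wells as the low control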
# Target sequence (P78536 215-824 limits assumed): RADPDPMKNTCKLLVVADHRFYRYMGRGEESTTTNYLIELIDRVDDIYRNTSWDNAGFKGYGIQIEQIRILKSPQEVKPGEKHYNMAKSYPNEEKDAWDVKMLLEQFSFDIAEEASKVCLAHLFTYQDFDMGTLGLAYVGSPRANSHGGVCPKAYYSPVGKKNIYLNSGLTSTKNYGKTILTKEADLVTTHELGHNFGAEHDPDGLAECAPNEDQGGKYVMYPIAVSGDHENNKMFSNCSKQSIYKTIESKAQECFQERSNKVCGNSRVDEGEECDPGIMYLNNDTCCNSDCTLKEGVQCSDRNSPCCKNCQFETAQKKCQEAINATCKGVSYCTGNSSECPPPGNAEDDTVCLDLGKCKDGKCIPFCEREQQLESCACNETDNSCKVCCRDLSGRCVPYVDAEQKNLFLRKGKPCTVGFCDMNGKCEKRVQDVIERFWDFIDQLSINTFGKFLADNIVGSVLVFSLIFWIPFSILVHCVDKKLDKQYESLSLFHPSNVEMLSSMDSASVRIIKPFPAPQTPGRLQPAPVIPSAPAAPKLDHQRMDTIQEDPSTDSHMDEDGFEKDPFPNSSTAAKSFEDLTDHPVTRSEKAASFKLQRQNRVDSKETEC
# ADAM10 counter: inhibits human ADAM10 in ADAM17 exosite counter-screen. shares compounds with ADAM17 inh. inhibition, % at 6.95 µM. recombinant ADAM10, EDANS/DABCYL FRET peptide cleavage, 3 h. hit rate 47% among 2,900;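 active = mean inhibition over the triplicate runs exceeds the activity threshold set in the earlier primary screen, cut at about 20% in these data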;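 also: 0% = DMSO wells and 100% = marimastat wells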
# ADAM17 confirm: human ADAM17 inhibition, confirmation; inhibition, % at 6.95 µM; recombinant ADAM17, EDANS/DABCYL QFRET peptide cleavage; AID 743257; hit rate 65% among 2,900; shares compounds with ADAM17 inh;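 active = mean inhibition across replicates above the hit cutoff set in the primary screen, cut at about 8.5% in these data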;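 also: 0% = DMSO wells and 100% = marimastat wells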
# An asterisk follows results filed as active; / = no result shown. Compounds with a hit are over-represented: about 1.6% of the library has one in this group of screens.
SMILES,MT1-MMP act inh,ADAM10 inh,Tn7 DDE FP,Tn6 DDE FP,ADAM17 inh,ADAM10 counter,ADAM17 confirm
O=C(CN1CCN(c2nc(-c3ccccc3)cs2)CC1)Nc1ccc(F)cc1F,/,13,-3,-10,5,/,/
COc1cccc(Oc2ccc(S(=O)(=O)N3CCCC3)cc2[N+](=O)[O-])c1,-5,18,-9,2,8.7*,13,3
Nn1c(COc2cccc(Br)c2)nnc1SCC(=O)N1CCc2ccccc2C1,0,10,-5,-5,12*,5,7
Cc1cccc(NC(=O)/C=C/c2ccc([N+](=O)[O-])s2)c1,-177,2,1,1,1,/,/
O=C(NCc1ccccc1)O[C@H]1CC[C@@]23CCCN2C(=O)CCC[C@H]3C1,/,-1,-3,3,-2,/,/
CN(C)S(=O)(=O)c1cc(NC(=O)COC(=O)Cc2cccc3ccccc23)ccc1Cl,6,16,-6,-1,8.8*,27*,17*
CC(=O)Nc1ccc(-c2ccnc3c2CC(C)(C(=O)NCCc2ccccc2)O3)cc1 (configuration not stated),-7,-8,-9,0,9.5*,11,7
O=C(c1ccc(Cl)c(Cl)c1)N1CCC(O)(CN2CCOCC2)CC1,-5,3,5,-2,2,/,/
CC(c1nnnn1C1CCCCC1)N(Cc1ccccc1)Cc1cccnc1 (configuration not stated),1,18,-9,1,9.4*,4,2
C#CCN(C[C@H]1[C@H](OC(=O)Nc2cccs2)[C@H](OC(=O)Nc2cccs2)CN(C(=O)OC(C)C)N1C(=O)OC(C)C)S(=O)(=O)c1ccc(C)cc1,/,10,-3,2,12*,33*,19*
COc1ccc(CNC(=O)[C@@H](Cc2ccccc2)NC(=O)[C@H]2O[C@@H](n3ccc(=O)[nH]c3=O)[C@H](O)[C@@H]2O)cc1,/,-13,-2,6,-3,/,/
CC(C)N1Cc2nnn(Cc3ccccc3)c2-c2cc(F)ccc2S1(=O)=O,/,6,-1,-4,0,/,/
NC(=O)CCn1cnc2ccccc21,1,3,-2,0,2,/,/
Nc1nc(N(Cc2ccccc2)Cc2ccccc2)nc(C(F)(F)F)n1,-12,17,1,2,9.1*,9,8.9*
COc1ccc(C2CC(=O)c3c(O)cc(O)cc3O2)cc1O (configuration not stated),0,-12,3,2,-1,/,/
CN(C)S(=O)(=O)c1cccc(NC(=O)c2ccc(COc3ccccc3)cc2)c1,-6,18,-1,-4,9.6*,24*,14*
Cc1ccnc(NC(c2ccsc2)c2ccc3ccc(C)nc3c2O)c1 (configuration not stated),3,6,-5,-11,4,/,/
CC(O)(c1ccc(F)c(F)c1)c1nc(-c2csc3ccccc23)cs1 (configuration not stated),0,8,-2,-4,6,/,/
CC(=O)Nc1ccc(S(=O)(=O)NCCSCc2cccc(Cl)c2)cc1,5,15,-6,4,8.9*,6,5
COc1ccc(S[C@]2(C(=O)N(C)C)CC(=O)N(C(=O)CCc3ccccc3)[C@@H]2c2ccc(OC)cc2)cc1,/,9,-6,-6,10*,14,9.8*
COc1ccc(NC(=S)NC(NC(=O)c2cccc(Cl)c2)C(Cl)(Cl)Cl)c([N+](=O)[O-])c1 (configuration not stated),6,13,-2,-6,4,/,/
COc1cccc(C(=O)N[C@H](C(=O)N2CCC[C@H]2C(=O)NC2CCCC2)C2CCCCC2)c1,/,-1,-7,-3,2,/,/
COc1ccc(/C=N/NC(N)=S)cc1OC(=O)c1ccccc1,0,-1,-3,-3,9.1*,10,8
CC(C)C[C@@H]1COc2cc(NCCCN3CCOCC3)ccc2S(=O)(=O)N1,/,-6,7,3,-6,/,/
COc1ccc(CCNC(=O)c2c(N)[nH]c(C(=O)c3ccccc3)c2-c2ccc(N(C)C)cc2)cc1,/,9,-3,0,2,/,/
SMILES,MT1-MMP act inh,ADAM10 inh,Tn7 DDE FP,Tn6 DDE FP,ADAM17 inh,ADAM10 counter,ADAM17 confirm
Cc1cccc(N2CCN(S(=O)(=O)c3ccc(S(=O)(=O)N4CCCC4)cc3)CC2)c1C,7,2,2,1,0,/,/
Cc1ccc(-c2csc(Nc3ccccn3)n2)cc1,-2,8,-5,3,9.0*,27*,16*
COc1ccc(-c2csc(NC(=O)c3ccco3)n2)cc1,6,10,-2,-8,8,/,/
CC1=C[C@]2(CN(CC3CC3)C3=N[C@H](c4ccccc4)CC(=O)N32)n2c(=O)n(-c3ccccc3)c(=O)n2C1,/,0,6,-2,-2,/,/
CC(=O)N1c2ccc(S(=O)(=O)N3CCC(C(=O)Nc4cccc(C(F)(F)F)c4)CC3)cc2CC1C (configuration not stated),3,11,2,4,10*,12,9.4*
CC(C)(C(=O)N1CCC1(C)C(=O)Nc1ccccc1Br)c1ccccc1 (configuration not stated),5,11,8,3,11*,-2,0
C#CCN1CC(COc2ccccc2)Oc2cccc(Oc3ccc(SC)c(C)c3)c2S1(=O)=O (configuration not stated),/,9,-2,-3,4,/,/
COc1cc(OC)cc(C(=O)NNC(=O)CNC(=O)c2cccs2)c1,-2,6,3,6,9.2*,3,4
CCCNC(=O)c1cc2c(c(-c3cccc(-c4ccc(F)cc4)c3)n1)[C@H](CCO)N(S(=O)C(C)(C)C)C2 (some centres not stated),1,13,0,-1,10*,14,10*
COC(=O)C1=C(C)N(C)C(=NCC2CC2)NC1CCc1ccccc1 (configuration not stated),/,-1,-4,1,2,/,/
Nc1ccccc1Sc1ccc(C(=O)c2ccccc2C(=O)O)cc1[N+](=O)[O-],-5,16,-6,7,9.0*,6,3
CCC(C)NS(=O)(=O)c1ccc(S(=O)(=O)N(CCc2ccc(OC)c(OC)c2)Cc2cccs2)cc1 (configuration not stated),-9,17,6,-5,8.9*,38*,16*
CCc1nc2c(OCCC3CCCCC3)cccn2c1N(C)C(=O)c1cccs1,-12,17,6,-8,9.4*,21*,12*
O=S(=O)(Nc1ccc(S(=O)(=O)Nc2ccccc2)cc1)c1ccccc1,2,7,8,3,1,/,/
CC(C)Nc1nc(NC(C)C)nc(N(C#N)CCOc2ccc(Cl)cc2Cl)n1,-20,13,4,0,9.3*,19,13*
CCN(CC)c1ccc(NC(=O)c2cc3c(C)nn(-c4ccccc4)c3s2)cc1,/,19,-4,-5,13*,6,10*
